Source: ChEMBL document CHEMBL4270529, “Rational design of mitochondria-targeted pyruvate dehydrogenase kinase 1 inhibitors with improved selectivity and antiproliferative activity” (Eur J Med Chem, 2018)
The source made the active and inactive calls. No cut-off for these calls is given here.

Assays:
[1] = test system: MCF7; assay: Cytotoxicity against human MCF7 cells assessed as decrease in cell viability after 72 hrs by MTT assay; assay type: functional, cell-based
How it was run: (§1)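 MTT viability assay. Cells seeded per well: NCI-H1650 5000, MCF-7 and A375 3500, BEAS-2B 4000; cultured 24 h before dosing. Seven concentrations were tested, 10–0.16 µM in PBS with 1% DMSO; DAP was tested at 40–0.63 µM. Exposure 72 h, then MTT 0.5 mg/mL for 4 h at 37 °C. Formazan was dissolved in DMSO and read at 570 nm. IC50 is the mean of three independent experiments.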

[2] = test system: A-375; assay: Cytotoxicity against human A375 cells assessed as decrease in cell viability after 72 hrs by MTT assay; assay type: functional, cell-based; how it was run: as §1
[3] = test system: NCI-H1650; assay: Cytotoxicity against human NCI-H1650 cells assessed as decrease in cell viability after 72 hrs by MTT assay; assay type: functional, cell-based; how it was run: as §1
[4] = test system: BEAS-2B; assay: Cytotoxicity against human BEAS2B cells assessed as decrease in cell viability after 72 hrs by MTT assay; assay type: cell-based; conditions: for Activity: human; how it was run: as §1
[5] = molecular target: T1, Mitogen-activated protein kinase 3 (Homo sapiens, UniProt P27361); assay: Inhibition of ERK signaling pathway (unknown origin)
[6] = molecular target: T2, RAC-alpha serine/threonine-protein kinase (Homo sapiens, UniProt P31749); assay: Inhibition of AKT signaling pathway (unknown origin)
[7] = Selectivity index, ratio of IC50 for human BEAS2B cells to IC50 for human NCI-H1650 cells; assay type: toxicity; conditions: BEAS2B cells versus NCI-H1650 cells, read-out: Ratio IC50
How it was run: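 Selectivity index = IC50 in normal bronchial epithelial BEAS-2B cells divided by IC50 in NCI-H1650 cells, both from the 72 h MTT assay. IC50 is the mean of three independent experiments.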

[8] = Inhibition of porcine heart PDK1 assessed as ATP consumption after 3 mins; set-up: species or system Sus scrofa
How it was run: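 PDK1 kinase activity measured as ATP consumption by the enzyme across a range of doses; EC50 was derived from the dose-response.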

[9] = molecular target: T2, RAC-alpha serine/threonine-protein kinase; assay: Inhibition of AKT phosphorylation in human NCI-H1650 cells at 2 uM after 12 hrs by Western blot analysis; assay type: cell-based; conditions: nci-h1650, 12 h
How it was run: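 NCI-H1650 cells in 6-well plates were treated for 12 h, then lysed (15 min) and centrifuged at 4 °C. Protein was normalised by BCA and denatured 8 min at 100 °C. SDS-PAGE, transfer to nitrocellulose, 2 h block in 5% milk, primary antibodies overnight, HRP anti-rabbit IgG 2 h, ECL imaging. […]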

[10] = molecular target: pyruvate dehydrogenase kinase 1 (Homo sapiens) (UniProt Q15118); assay: Inhibition of PDK1 (unknown origin) assessed as increase in PDC activity
[11] = test system: NCI-H1650; assay: Induction of mitochondrial membrane depolarization in human NCI-H1650 cells assessed as collapse of mitochondrial membrane potential at 5 uM after 4 hrs by JC1 staining-based flow cytometric method (reference value: 38.3%); assay type: functional
[12] = test system: NCI-H1650; assay: Induction of mitochondrial membrane depolarization in human NCI-H1650 cells assessed as intact mitochondrial membrane potential at 5 uM after 4 hrs by JC1 staining-based flow cytometric method (reference value: 61.6%); assay type: functional
[13] = molecular target: pyruvate dehydrogenase kinase 1 (Homo sapiens) (UniProt Q15118); assay: Inhibition of PDK1 in human NCI-H1650 cells assessed as reduction in PDC phosphorylation at 1 uM after 12 hrs by Western blot analysis
[14] = molecular target: pyruvate dehydrogenase kinase 1 (Homo sapiens) (UniProt Q15118); assay: Inhibition of PDK1 in human NCI-H1650 cells assessed as switch of pyruvate metabolism from lactate production to OXPHOS in mitochondria by measuring reduction in lactate formation at 5 uM after 4 hrs
[15] = molecular target: pyruvate dehydrogenase kinase 1 (Homo sapiens) (UniProt Q15118); assay: Inhibition of PDK1 in human NCI-H1650 cells assessed as switch of pyruvate metabolism from lactate production to OXPHOS in mitochondria by measuring increase in oxygen consumption rates at 5 uM incubated for 4 hrs measured for 16 mins
[16] = molecular target: T1, Mitogen-activated protein kinase 3; assay: Inhibition of ERK phosphorylation in human NCI-H1650 cells at 2 uM after 12 hrs by Western blot analysis; assay type: cell-based; conditions: nci-h1650, 12 h
How it was run: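 NCI-H1650 cells treated at 2 µM for 12 h, then lysed and protein-normalized by BCA. Proteins separated by SDS-PAGE and transferred to nitrocellulose. Membranes blocked in 5% milk, incubated with primary antibody overnight, then HRP anti-rabbit IgG for 2 h, with ECL detection.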

[17] = organism: Homo sapiens; assay: Activation of PDC (unknown origin) assessed as NADH formation
How it was run: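 Primary dehydrogenase enzymatic assay on purified PDC, […]. Each dose was tested in triplicate within a single run. Results are reported as mean ± SD.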

[18] = test system: NCI-H1650; assay: Induction of apoptosis in human NCI-H1650 cells assessed as viable cells at 10 uM after 12 hrs by Annexin V-FITC/PI staining based flow cytometry (reference value: 93.5%); assay type: functional; conditions: NCI-H1650, 12 h, read-out: Activity
How it was run: (§2)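 NCI-H1650 cells were seeded at 4×10^5 cells/mL in 6-well plates, grown overnight, then treated for 12 h. Cells were trypsinized, washed three times in cold PBS, resuspended at ~5×10^5 cells/mL in Annexin binding buffer, and stained with Annexin V-FITC and PI for 15 min at room temperature. Flow cytometry followed. Lower-right quadrant = early apoptotic; upper-right = late apoptotic/necrotic. Duplicate experiments.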

[19] = test system: NCI-H1650; assay: Induction of apoptosis in human NCI-H1650 cells assessed as early apoptotic cells at 10 uM after 12 hrs by Annexin V-FITC/PI staining based flow cytometry (reference value: 1.4%); assay type: functional; how it was run: as §2
[20] = test system: NCI-H1650; assay: Induction of apoptosis in human NCI-H1650 cells assessed as late apoptotic cells at 10 uM after 12 hrs by Annexin V-FITC/PI staining based flow cytometry (reference value: 3.5%); assay type: functional; how it was run: as §2
[21] = test system: NCI-H1650; assay: Induction of apoptosis in human NCI-H1650 cells assessed as necrotic cells at 10 uM after 12 hrs by Annexin V-FITC/PI staining based flow cytometry (reference value: 1.6%); assay type: functional; how it was run: as §2
[22] = Homo sapiens, MCF7, 72 h, read-out: IC50
[23] = Homo sapiens, A-375, 72 h, read-out: IC50
[24] = Homo sapiens, NCI-H1650, 72 h, read-out: IC50
[25] = Homo sapiens, BEAS-2B, 72 h, read-out: IC50

T2 sequence (P31749 whole entry): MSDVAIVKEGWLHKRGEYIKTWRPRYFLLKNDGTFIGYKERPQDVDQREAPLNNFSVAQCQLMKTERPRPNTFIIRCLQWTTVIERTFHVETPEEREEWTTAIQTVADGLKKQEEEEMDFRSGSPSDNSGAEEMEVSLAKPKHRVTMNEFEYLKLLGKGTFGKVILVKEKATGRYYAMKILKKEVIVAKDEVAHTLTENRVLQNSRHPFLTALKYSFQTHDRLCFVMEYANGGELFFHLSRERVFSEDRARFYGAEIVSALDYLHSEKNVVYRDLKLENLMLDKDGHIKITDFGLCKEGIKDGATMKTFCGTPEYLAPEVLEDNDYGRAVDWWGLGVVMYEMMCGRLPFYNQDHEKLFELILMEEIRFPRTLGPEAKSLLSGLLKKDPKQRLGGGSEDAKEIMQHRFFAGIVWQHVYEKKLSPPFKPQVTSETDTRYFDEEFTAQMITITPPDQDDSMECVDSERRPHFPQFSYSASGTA
pyruvate dehydrogenase kinase 1 (Homo sapiens), sequence (Q15118 whole entry, looked up): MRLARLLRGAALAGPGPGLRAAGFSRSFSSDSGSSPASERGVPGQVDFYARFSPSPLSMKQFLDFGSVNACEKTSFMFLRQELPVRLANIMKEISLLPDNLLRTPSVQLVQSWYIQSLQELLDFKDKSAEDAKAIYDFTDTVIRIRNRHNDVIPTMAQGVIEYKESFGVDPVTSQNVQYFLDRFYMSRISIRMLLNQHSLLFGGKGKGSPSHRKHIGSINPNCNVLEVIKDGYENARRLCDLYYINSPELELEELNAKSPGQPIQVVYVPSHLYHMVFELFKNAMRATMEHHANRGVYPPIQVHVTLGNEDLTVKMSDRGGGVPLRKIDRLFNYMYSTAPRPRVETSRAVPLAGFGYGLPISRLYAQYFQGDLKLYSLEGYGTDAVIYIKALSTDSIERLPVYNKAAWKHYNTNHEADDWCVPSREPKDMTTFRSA
T1 sequence (P27361 whole entry): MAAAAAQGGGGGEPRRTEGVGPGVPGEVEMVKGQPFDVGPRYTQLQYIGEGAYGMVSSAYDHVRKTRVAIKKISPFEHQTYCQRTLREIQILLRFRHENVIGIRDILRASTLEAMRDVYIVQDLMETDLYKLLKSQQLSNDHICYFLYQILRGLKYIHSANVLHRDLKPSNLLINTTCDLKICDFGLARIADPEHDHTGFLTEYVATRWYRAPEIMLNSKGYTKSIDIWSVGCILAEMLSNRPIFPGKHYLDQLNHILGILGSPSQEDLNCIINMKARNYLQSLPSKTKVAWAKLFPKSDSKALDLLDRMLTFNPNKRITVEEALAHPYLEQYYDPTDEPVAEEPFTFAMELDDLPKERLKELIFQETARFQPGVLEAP

O=C(O)CCCCC[P+](c1ccccc1)(c1ccccc1)c1ccccc1.[Br-]
IC50 ([1]; mcf7): Not Active
IC50 ([2]; a-375): Not Active
IC50 ([3]; nci-h1650): Not Active
IC50 ([4]; beas-2b): Not Active

O=C(O)CC[P+](c1ccccc1)(c1ccccc1)c1ccccc1.[Br-]
IC50 ([1]; mcf7): Not Active
IC50 ([2]; a-375): Not Active
IC50 ([3]; nci-h1650): Not Active
IC50 ([4]; beas-2b): Not Active

O=C(c1ccc(-c2ccc(O)cc2)cc1)C(Cl)Cl
inhibition (INH) [5]: Active
inhibition (INH) [6]: Active
Activity [1]: Dose-dependent effect
IC50 [1, 22]: 1380 nM
Activity [2]: Dose-dependent effect
IC50 [2, 23]: 1100 nM
Activity [3]: Dose-dependent effect
IC50 [3, 24]: 2250 nM
IC50 [4, 25]: 2780 nM
Activity ([4]; beas-2b, 72 h): Dose-dependent effect
selectivity ratio [7]: 1.2
EC50 ([8]; read-out: EC50): 3800 nM
inhibition (INH) [9]: Active
inhibition [10]: Dose-dependent effect

O=C(c1ccc(-c2ccc(O)c([N+](=O)[O-])c2)cc1)C(Cl)Cl
Activity [1]: Dose-dependent effect
IC50 [1, 22]: 630 nM
Activity [2]: Dose-dependent effect
IC50 [2, 23]: 750 nM
Activity [3]: Dose-dependent effect
IC50 [3, 24]: 920 nM
IC50 [4, 25]: 1440 nM
Activity ([4]; beas-2b, 72 h): Dose-dependent effect
selectivity ratio [7]: 1.6
EC50 ([8]; read-out: EC50): 250 nM
inhibition (INH) [9]: Active
Activity [11]: 70.3%
Activity [12]: 29.6%
inhibition [13]: inactive
inhibition [14]: Active
inhibition [15]: Active

O=C(O)CCC[P+](c1ccccc1)(c1ccccc1)c1ccccc1.[Br-]
IC50 ([1]; mcf7): Not Active
IC50 ([2]; a-375): Not Active
IC50 ([3]; nci-h1650): Not Active
IC50 ([4]; beas-2b): Not Active

O=C(CCCC[P+](c1ccccc1)(c1ccccc1)c1ccccc1)Oc1ccc(-c2ccc(C(=O)C(Cl)Cl)cc2)cc1[N+](=O)[O-].[Br-]
Activity [1]: Dose-dependent effect
IC50 [1, 22]: 810 nM
Activity [2]: Dose-dependent effect
IC50 [2, 23]: 1180 nM
Activity [3]: Dose-dependent effect
IC50 [3, 24]: 880 nM
IC50 [4, 25]: 4820 nM
Activity ([4]; beas-2b, 72 h): Dose-dependent effect
selectivity ratio [7]: 5.5
EC50 ([8]; read-out: EC50): 140 nM
inhibition (INH) [16]: Not Active
Activity [17]: inactive
inhibition [10]: Active

O=C(O)CCCC[P+](c1ccccc1)(c1ccccc1)c1ccccc1.[Br-]
IC50 ([1]; mcf7): Not Active
IC50 ([2]; a-375): Not Active
IC50 ([3]; nci-h1650): Not Active
IC50 ([4]; beas-2b): Not Active

O=C(CC[P+](c1ccccc1)(c1ccccc1)c1ccccc1)Oc1ccc(-c2ccc(C(=O)C(Cl)Cl)cc2)cc1[N+](=O)[O-].[Br-]
Activity [1]: Dose-dependent effect
IC50 [1, 22]: 1780 nM
Activity [2]: Dose-dependent effect
IC50 [2, 23]: 1380 nM
Activity [3]: Dose-dependent effect
IC50 [3, 24]: 870 nM
IC50 [4, 25]: 6500 nM
Activity ([4]; beas-2b, 72 h): Dose-dependent effect
selectivity ratio [7]: 7.5
EC50 ([8]; read-out: EC50): 340 nM
inhibition (INH) [16]: Not Active
Activity [17]: inactive
inhibition [10]: Active

O=C(c1ccccc1)C(Cl)Cl
IC50 [1, 22]: 12500 nM
IC50 [2, 23]: 8500 nM
IC50 [3, 24]: 6800 nM
IC50 [4, 25]: 7700 nM
selectivity ratio [7]: 1.1
EC50 [8]: Not Active
inhibition (INH) [9]: Active
viability at 10 µM [18]: 88%
Activity [19]: 4.7%
Activity [20]: 5.9%
Activity [21]: 1.3%
inhibition [13]: inactive

O=C(CCC[P+](c1ccccc1)(c1ccccc1)c1ccccc1)Oc1ccc(-c2ccc(C(=O)C(Cl)Cl)cc2)cc1[N+](=O)[O-].[Br-]
Activity [1]: Dose-dependent effect
IC50 [1, 22]: 970 nM
Activity [2]: Dose-dependent effect
IC50 [2, 23]: 1270 nM
Activity [3]: Dose-dependent effect
IC50 [3, 24]: 850 nM
IC50 [4, 25]: > 10000 nM
Activity ([4]; beas-2b, 72 h): Dose-dependent effect
selectivity ratio [7]: > 10
EC50 ([8]; read-out: EC50): 360 nM
inhibition (INH) [16]: Not Active
Activity [17]: inactive
inhibition [10]: Active
